Assay results taken from ChEMBL document CHEMBL4052605, “Lissoclibadin 1, a Polysulfur Aromatic Alkaloid from the Indonesian Ascidian Lissoclinum cf. badium, Induces Caspase-Dependent Apoptosis in Human Colon Cancer Cells and Suppresses Tumor Growth in Nude Mice” (J Nat Prod, 2017).
pIC50: −log10 of the molar value.

Columns and labels:
Format in all cases: functional, cell-based
MCF7 = test: Antiproliferative activity against human MCF7 cells after 24 hrs by WST-1 assay; conditions: MCF7, 24 h
Procedure, shortened: (§1)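 WST-1 viability assay. Cells seeded at 5 × 10^3 per well and grown 24 h, then given lissoclibadins at 0.1−40 μM (etoposide 1.0−100 μM) in triplicate for 24 h. WST-1 added and absorbance read 4 h later at 450 nm, background subtracted at 650 nm. Viability expressed as % of control; IC50 taken as 50% inhibition of viability. Three experiments, mean ± SD.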

HeLa S3 = test: Antiproliferative activity against human HeLaS3 cells after 24 hrs by WST-1 assay; conditions: HeLa S3, 24 h; procedure, shortened: as §1
NCI-H28 = test: Antiproliferative activity against human NCI-H28 cells after 24 hrs by WST-1 assay; conditions: NCI-H28, 24 h; procedure, shortened: as §1
HCT-15 = test: Antiproliferative activity against human HCT15 cells after 24 hrs by WST-1 assay; conditions: HCT-15, 24 h; procedure, shortened: as §1

Q: How did the pIC50 (MCF7) turn out when `COc1cc(CCN(C)C)c2c(c1O)SSSSS2` [ISOLISSOCLINOTOXIN B] was run?
A: 5.19

Q: What about the pIC50 (HeLa S3) of the same compound?
A: 5.23

Q: And the pIC50 (NCI-H28)?
A: 5.19

Q: What about the pIC50 (HCT-15) of the same compound?
A: 5.38
